Test results: paper PMC2811258 (Biochemistry, 2009)
“And” between values parts separate entries of the source, which are not always exact repeats. Equal entries are not always repeated. “Also recorded” adds a separate entry of the source. Where two headings read alike, the source gives them in different places.

Legend:
TmP4 [1] = conditions: read-out: Kd^ATP for TmP4; chromatographic approach; ref [2]; cited from earlier work
[2] = target: T1, TmCheA dimer (full-length T. maritima CheA) (Thermotoga maritima, UniProt Q56310); assay: Competition binding between ATP and TNP-ATP for TmCheA binding sites; conditions: 4 °C, Mg2+
T1 sequence (Q56310 1-671): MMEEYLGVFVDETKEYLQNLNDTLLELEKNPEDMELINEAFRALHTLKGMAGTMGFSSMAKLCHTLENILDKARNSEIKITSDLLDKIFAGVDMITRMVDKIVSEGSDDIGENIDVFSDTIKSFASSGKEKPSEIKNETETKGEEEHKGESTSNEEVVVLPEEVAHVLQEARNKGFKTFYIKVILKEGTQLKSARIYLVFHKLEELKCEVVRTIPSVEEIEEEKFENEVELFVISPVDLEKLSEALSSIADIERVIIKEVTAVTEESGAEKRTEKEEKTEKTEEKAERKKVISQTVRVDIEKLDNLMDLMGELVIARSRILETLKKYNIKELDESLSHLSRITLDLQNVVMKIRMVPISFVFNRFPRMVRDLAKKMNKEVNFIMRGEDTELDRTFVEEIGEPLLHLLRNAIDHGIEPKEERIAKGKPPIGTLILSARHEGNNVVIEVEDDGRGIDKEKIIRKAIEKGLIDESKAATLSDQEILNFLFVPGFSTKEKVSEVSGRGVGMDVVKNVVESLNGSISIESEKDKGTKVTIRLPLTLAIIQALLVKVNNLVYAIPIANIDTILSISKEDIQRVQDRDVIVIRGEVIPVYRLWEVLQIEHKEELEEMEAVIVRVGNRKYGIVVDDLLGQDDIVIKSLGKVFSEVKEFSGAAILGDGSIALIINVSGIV
How it was run: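 Competition titrations at 4 °C: TNP-ATP aliquots added to stirred full-length TmCheA (0.6 μM dimer) in TnM buffer (25 mM Tris, 0.5 mM EDTA, 10% glycerol, 25 mM NaCl, 50 mM K-glutamate, 20 mM MgCl2) containing 0, 2.34, 5.9, 11.9 or 23.4 mM ATP. Emission spectra (four-scan averages), background-corrected by mock titrations. At least two independent experiments averaged.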

[3] = target: T1, TmCheA dimer (full-length T. maritima CheA); assay type: binding; conditions: 4 °C
[4] = target: T2, TmP4 (isolated P4 domain of T. maritima CheA, monomer) (Thermotoga maritima, UniProt Q56310); assay: Fluorescence-monitored TNP-ATP binding titrations with TmP4; conditions: 4 °C, Mg2+; λex 520 nm, emission 530–600 nm
T2 sequence (Q56310 356-540): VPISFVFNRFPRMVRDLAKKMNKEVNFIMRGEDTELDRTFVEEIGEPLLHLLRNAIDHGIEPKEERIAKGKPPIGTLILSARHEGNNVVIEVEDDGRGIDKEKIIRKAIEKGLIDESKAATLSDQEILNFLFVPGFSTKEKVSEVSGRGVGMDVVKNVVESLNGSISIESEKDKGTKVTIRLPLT

TmP4 [5] = conditions: read-out: Upper limit of Kd for the TmP4–TNP-ATP binding interaction; previous work; ref [2]; cited from earlier work
[6] = without versus with 20 mM MgCl2

SMILES | Kd (TmP4 [1]) [nM] | Kd2^ATP/Kd1^ATP (affinity difference between the two sites) [2] | Kd ([2]; read-out: Kd1^ATP (high-affinity site of TmCheA dimer), effect of competitor ATP on apparent Kd1^TNP) | IMFC of T.AA.T complex ([3]; 20 mM MgCl2, 0.6 μM TmCheA dimer, two-site model) | IMFC of T.AA complex (IMFC site 1) ([3]; 20 mM MgCl2, TmCheA titrated with excess TNP nucleotide) | IMFC site 2 (second, low-affinity site) ([3]; Mg2+) | IMFC of T.AA complex from reverse stoichiometry titration ([3]; Mg2+, TmCheA added to 0.28 μM TNP-ATP) | IMFC of T.AA complex, absence of Mg2+ ([3]; no MgCl2, 20 mM Na2EDTA) | IMFC of T.AA.T complex, absence of Mg2+ ([3]; no MgCl2, 20 mM Na2EDTA) | Decrease of site 2 affinity in the absence of Mg2+ [3, 6] [fold] | Effect of Mg2+ removal on site 1 binding [3, 6] | Kd ([3]; Kd1^TNP (high-affinity site 1 of TmCheA dimer), Mg2+, forward and reverse titrations at low protein and ligand concentrations (0.002–0.003 μM)) | Kd ([3]; Kd1^TNP, titration of CheA with excess TNP-ATP, Mg2+, 0.003 μM TmCheA dimer, one-site binding model) [nM] | Kd ([3]; Kd1^TNP, titration of TNP-ATP with excess TmCheA, Mg2+, 0.002 μM TNP-ATP, one-site binding model) [nM] | Binding stoichiometry of high-affinity TNP-ATP binding to TmCheA dimer ([3]; reverse titration, 0.28 μM TNP-ATP, Mg2+) | IMFC (integrated molar fluorescence coefficient) of the TmP4 · TNP-ATP complex [4] | Kd (TmP4 [5]) [nM]
Nc1ncnc2c1ncn2[C@@H]1O[C@H](COP(=O)(O)OP(=O)(O)OP(=O)(O)O)[C@@H](O)[C@H]1O [ATP] | 15000 | ~10^3 fold | ~6000 nM and 6000 nM | – | – | – | – | – | – | – | – | – | – | – | – | – | –
Nc1ncnc2c1ncn2[C@@H]1O[C@H](COP(=O)(O)OP(=O)(O)OP(=O)(O)O)[C@H]2OC3(O[C@H]21)C([N+](=O)[O-])=CC(=[N+]([O-])[O-])C=C3[N+](=O)[O-] (some centres unmarked) [TNP-ATP, 2′(3′)-O-(2,4,6-trinitrophenyl)adenosine 5′-triphosphate] | – | – | – | 9.5 × 10^6 cps/μM | 2.0 × 10^6 cps/μM | 7.5 × 10^6 cps/μM | ~2× 10^6 cps/μM and 2.0 × 10^6 cps/μM | 2.4 × 10^6 cps/μM | 8.9 × 10^6 cps/μM | 5 | insensitive to the presence or absence of Mg^2+ | ~1.6 nM and 1.6 nM | 1.8 | 1.4 | each TmCheA dimer can bind one molecule of TNP-ATP with high affinity; also recorded: one TNP-ATP per CheA dimer | 1.9 × 10^6 cps/μM | ≤ 10
